This passage reports IC50 and Ratio results from ChEMBL document CHEMBL1125366, “Low molecular weight, non-peptide fibrinogen receptor antagonists” (J Med Chem, 1992).

The nature of test [1]: Inhibition of platelet aggregation in human-platelet rich plasma(h-PRP) induced by adenosine 5'-diphosphate-(ADP). Type of test: functional. The gist of the method:
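Citrated human PRP with serial inhibitor dilutions; aggregation triggered by 10 μM ADP (final) and followed as rate of light transmission change in an aggregometer; plasma from at least four donors.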

The nature of test [2]: Inhibition of platelet aggregation in human-platelet rich plasma(h-PRP) induced by thrombin. The class given is functional. In short, it runs like this: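 Citrated human PRP with serial inhibitor dilutions; aggregation triggered by thrombin at 0.2 unit/mL (final) and followed as rate of light transmission change in an aggregometer; plasma from at least four donors.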
A short description of test [3]: Inhibition of platelet aggregation in human-platelet rich plasma(h-PRP) induced by collagen. Type of test: functional. In short, it runs like this: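 Citrated human PRP with serial inhibitor dilutions; aggregation triggered by collagen at 2.5 μg/mL (final) and followed as rate of light transmission change in an aggregometer; plasma from at least four donors.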

For test [4], the target named is Integrin alpha-IIb/beta-3 (Homo sapiens) (UniProt P05106+P08514). As to the kind of experiment: Inhibition of fibrinogen binding to immobilized fibrinogen receptor. The class given is protein-complex assay. Set-up: reference not given here.
The target in test [5] is Integrin alpha-V/beta-3 (Homo sapiens) (UniProt P05106+P06756). Nature of the test: Inhibition of fibrinogen binding to immobilized vitronectin receptor. Set-up: reference not given here. Type of test: protein-complex assay.

Peptide text beside a SMILES is read from it.

The IC50 is the concentration needed to halve the response being measured. Consider `CN(CC(=O)c1ccc(OCC(=O)O)c(OCC(=O)O)c1)C(=O)c1ccc(C(=N)N)cc1`, for which the figures for the half-inhibitory concentration (IC50) in test [1], in test [2] and in test [3] were 70 nM, 60 nM and 70 nM, respectively. Moreover, the Ratio was found to be 0.0001 in test [4] and 37000 in test [5].

Regarding `C[C@@H](Cc1ccc(OCC(=O)O)cc1)NS(=O)(=O)c1ccc(C(=N)N)cc1`, the IC50 worked out at 7400 nM in test [1], 9300 nM in test [2] and 11000 nM in test [3]. In addition, the Ratio was determined as 0.34 in test [4] and 1700 in test [5].

For `N=C(N)c1ccc(C(=O)N[C@@H](Cc2ccc(O)cc2)C(=O)N2CCC(OCC(=O)O)CC2)cc1` [LAMIFIBAN], the IC50 in test [1] was determined as 30 nM; in test [2] it was 30 nM; in test [3] it was 20 nM. Besides, the Ratio in test [4] was determined as 0.0002; in test [5], 17500.

Take `CC(C)(Oc1ccc(CCNS(=O)(=O)c2ccc(C(=N)N)cc2)cc1)C(=O)O`: the IC50 in test [1], in test [2] and in test [3] was over 200000 nM throughout. The Ratio in test [4] is over 100.

Regarding `CC(C)[C@H](NC(=O)[C@H](CC(=O)O)NC(=O)CNC(=O)CCc1ccc(C(=N)N)cc1)C(=O)O`, the half-inhibitory concentration (IC50) in test [3] was found to be 2300 nM.

For `CC(C)[C@H](NC(=O)[C@H](CC(=O)O)NC(=O)CNC(=O)Cc1ccc(C(=N)N)cc1)C(=O)O`, the IC50 in test [1] amounted to 300 nM; in test [2], 300 nM; in test [3], 500 nM. Moreover, the Ratio was determined as 0.001 in test [4] and 560 in test [5].

Turning to `N=C(N)c1ccc(C(=O)NCC(=O)c2ccc(OCC(=O)O)cc2)nc1`, the IC50 in test [1] was found to be 30 nM; in test [2], 40 nM; in test [3], 20 nM. Moreover, the Ratio is 0.001 in test [4] and over 20000 in test [5].

`N=C(N)NCCC[C@H](N)C(=O)NCC(=O)N[C@@H](CC(=O)O)C(=O)N[C@@H](Cc1ccccc1)C(=O)O` (H-RGDF-OH): the IC50 in test [1] turned out to be 19000 nM; in test [2], 21000 nM; in test [3] it was 38000 nM. In addition, the Ratio in test [4] is 0.3; in test [5], 3.5.

In the case of `N=C(N)c1ccc(C(=O)NCCC(=O)N[C@@H](CC(=O)O)C(=O)N[C@@H](Cc2ccc(O)cc2)C(=O)O)cc1`, the IC50 in test [1] was found to be 50 nM; in test [2], 20 nM; in test [3], 40 nM. For the same compound, the Ratio in test [4] turned out to be 6e-05.

As to `N=C(N)c1ccc(C(=O)Nc2cccc(C(=O)NCCC(=O)O)c2)cc1`, the IC50 in test [1] came out at 200 nM; in test [2] it was 500 nM; in test [3], 400 nM. In addition, the results for the Ratio in test [4] and in test [5] were 0.0005 and 8000, respectively.

As for `N=C(N)c1ccc(C(=O)N[C@@H](CCCN)C(=O)N2CCC(OCC(=O)O)CC2)cc1`, the results for the IC50 in test [1], in test [2] and in test [3] were 100 nM, 70 nM and 70 nM, respectively. Also, the Ratio is 0.009 in test [4] and over 30000 in test [5].

With `N=C(N)c1ccc(S(=O)(=O)NCCc2ccc(OCC(=O)O)cc2)cc1`, the IC50 in test [1] turned out to be 15000 nM; in test [2] it was 12000 nM; in test [3], 12000 nM. In addition, the Ratio in test [4] turned out to be 0.2.

With `N=C(N)c1ccc(C(=O)NCC(=O)N[C@@H](CC(=O)O)C(=O)N[C@@H](Cc2ccccc2)C(=O)O)cc1`, the IC50 in test [2] was determined as 78000 nM; in test [3], 76000 nM. Moreover, the figures for the Ratio in test [4] and in test [5] were 1 and 570, respectively.

As to `N=C(N)c1ccc(C(=O)N2CCC[C@H]2C(=O)N2CCC(OCC(=O)O)CC2)cc1`, the IC50 in test [1] was found to be 60 nM; in test [2], 50 nM; in test [3], 110 nM. Besides, in test [4], the Ratio is 0.002.

Compound `NCc1ccc(C(=O)Nc2cccc(C(=O)NCCC(=O)O)c2)cc1` yielded an IC50 in test [3] of 9600 nM.

`COC(=O)COc1ccc(C[C@H](C)NS(=O)(=O)c2ccc(C(=N)N)cc2)cc1` gave a 50% inhibitory concentration (IC50) in test [3] of 11000 nM.

With `N=C(N)c1ccc(C(=O)NCCC(=O)NCCC(=O)O)cc1`, the IC50 is 1100 nM in test [1], 900 nM in test [2] and 900 nM in test [3]. Besides, the Ratio in test [4] is 0.007.
